According to ChEMBL document CHEMBL4411337, “2-Aminothiazole Derivatives as Selective Allosteric Modulators of the Protein Kinase CK2. 1. Identification of an Allosteric Binding Site” (J Med Chem, 2019):
Values belong to the compound of their own block, whether it stands above or below them. The source made the active and inactive calls. The calls are words filed in the database; no cut-off is given here.

Legend:
[1] = target: T1, Casein kinase II subunit alpha (Homo sapiens, UniProt P68400); experiment: Inhibition of recombinant human GST-tagged CK2alpha at 10 uM in presence of ATP by radiometric kinase assay relative to control
How it was run: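 Radiometric assay of CK2α with 100 μM ATP. Single-concentration percent inhibition at 10 μM relative to control. Values are the mean of ≥2 experiments.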
Target sequence in this assay (P68400 whole entry, looked up): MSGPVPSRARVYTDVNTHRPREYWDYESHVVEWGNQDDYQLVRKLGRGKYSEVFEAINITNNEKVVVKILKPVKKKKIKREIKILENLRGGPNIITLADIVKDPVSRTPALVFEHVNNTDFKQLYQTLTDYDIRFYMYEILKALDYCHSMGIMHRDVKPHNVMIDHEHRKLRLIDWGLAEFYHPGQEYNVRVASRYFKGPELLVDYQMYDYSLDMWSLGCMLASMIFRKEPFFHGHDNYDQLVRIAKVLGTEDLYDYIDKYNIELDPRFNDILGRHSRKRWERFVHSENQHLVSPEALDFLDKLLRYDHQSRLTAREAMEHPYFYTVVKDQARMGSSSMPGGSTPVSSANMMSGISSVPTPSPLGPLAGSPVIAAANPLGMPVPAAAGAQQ

[2] = Solubility of the compound in water; format: physicochemical; conditions: buffer
[3] = target: T1, Casein kinase II subunit alpha; experiment: Competitive binding affinity to CK2alpha (1 to 335 residues) (unknown origin) at 10 uM in presence of IP6 by native mass spectrometry
How it was run: (§1)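 Native nESI-MS of CK2α residues 1–335 (10 μM) after buffer exchange into 0.50 M ammonium acetate pH 8.5 with 5% (v/v) DMSO. […] Capillary was 1.6–2.0 kV, cone 30–90 V, collision 10 V, source 20 °C; CsI calibration. Ligand binding was read from the charge-state spectra.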
Target sequence in this assay (P68400 whole entry, looked up): as above

[4] = target: T1, Casein kinase II subunit alpha; experiment: Inhibition of recombinant human GST-tagged CK2alpha in presence of ATP by radiometric kinase assay
Target sequence in this assay (P68400 whole entry): as the sequence (P68400 whole entry, looked up) above

[5] = target: T1, Casein kinase II subunit alpha; experiment: Binding affinity to CK2alpha (unknown origin) at 500 uM in presence of kinase inhibitor CX-4945 by STD-based NMR spectroscopy
How it was run: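 STD NMR at 600 MHz and 293 K in PBS pH 7.3 with 10 mM NaCl, 2 mM MgCl2 and 10% D2O. […] On-resonance protein saturation was at 0.6 ppm for 2 s. STD factors were normalized so the highest STD factor is 100%.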
Target sequence in this assay (P68400 whole entry, looked up): as above

[6] = target: T1, Casein kinase II subunit alpha; experiment: Mixed-type inhibition of recombinant human GST-tagged CK2alpha in presence of ATP by Lineweaver-Burk plot analysis
Target sequence in this assay (P68400 whole entry): as the sequence (P68400 whole entry, looked up) above

[7] = target: T1, Casein kinase II subunit alpha; experiment: Competitive binding affinity to CK2alpha (1 to 335 residues) (unknown origin) at 10 uM by native mass spectrometry; how it was run: as §1
Target sequence in this assay (P68400 whole entry, looked up): as above

[8] = target: T1, Casein kinase II subunit alpha; experiment: Competitive binding affinity to CK2alpha (1 to 335 residues) (unknown origin) at 10 uM in presence of IP6 by nESI-MS analysis
Target sequence in this assay (P68400 whole entry, looked up): as above

[9] = target: T1, Casein kinase II subunit alpha; experiment: Competitive binding affinity to CK2alpha (1 to 335 residues) (unknown origin) at 10 uM in presence of IP6 by nESI-MS analysis; how it was run: as §1
Target sequence in this assay (P68400 whole entry, looked up): as above

[10] = target: T1, Casein kinase II subunit alpha; experiment: Non-ATP competitive binding affinity to GST-tagged CK2alpha (unknown origin) assessed as melting temperature at 50 uM by temperature-dependent circular dichroism (reference value: […] degC)
[11] = target: Glycogen synthase kinase-3 beta (Homo sapiens) (UniProt P49841); experiment: Inhibition of GSK3beta (unknown origin) assessed as residual activity at 50 uM relative to control
How it was run: (§2)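 Selectivity profiling against a panel of 44 human kinases. For each kinase, ATP was set to that kinase's Km. Values are residual activity in duplicate assays.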

[12] = target: Protein kinase C alpha type (Homo sapiens) (UniProt P17252); experiment: Inhibition of PKCalpha (unknown origin) assessed as residual activity at 50 uM relative to control
How it was run: (§3)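 Profiling panel of 44 human kinases. ATP set to each kinase's Km. Run in duplicate; duplicates within 15–17% of each other.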

[13] = target: Ephrin type-A receptor 4 (Homo sapiens) (UniProt P54764); experiment: Inhibition of EPHA4 (unknown origin) assessed as residual activity at 50 uM relative to control; how it was run: as §2
[14] = target: Activin receptor type-1 (Homo sapiens) (UniProt Q04771); experiment: Inhibition of ALK2 (unknown origin) assessed as residual activity at 50 uM relative to control; how it was run: as §2
Chain of Activin receptor type-1 (Homo sapiens) (Q04771 whole entry): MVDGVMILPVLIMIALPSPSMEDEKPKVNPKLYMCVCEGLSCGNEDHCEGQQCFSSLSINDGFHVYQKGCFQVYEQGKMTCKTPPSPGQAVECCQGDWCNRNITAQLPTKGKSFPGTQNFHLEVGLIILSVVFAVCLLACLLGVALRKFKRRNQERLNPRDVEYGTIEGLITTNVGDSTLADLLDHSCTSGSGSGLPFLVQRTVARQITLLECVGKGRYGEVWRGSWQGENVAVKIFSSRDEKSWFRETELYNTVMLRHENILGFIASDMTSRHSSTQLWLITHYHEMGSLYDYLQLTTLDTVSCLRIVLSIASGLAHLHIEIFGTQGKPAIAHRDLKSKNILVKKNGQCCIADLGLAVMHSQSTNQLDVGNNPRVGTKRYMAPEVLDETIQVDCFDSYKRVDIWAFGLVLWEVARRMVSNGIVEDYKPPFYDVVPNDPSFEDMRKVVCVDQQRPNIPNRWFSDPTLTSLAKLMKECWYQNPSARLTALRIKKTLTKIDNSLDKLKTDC

[15] = target: Dual specificity protein kinase CLK1 (Homo sapiens) (UniProt P49759); experiment: Inhibition of CLK1 (unknown origin) assessed as residual activity at 50 uM relative to control; how it was run: as §2
Chain of Dual specificity protein kinase CLK1 (Homo sapiens) (P49759 whole entry, looked up): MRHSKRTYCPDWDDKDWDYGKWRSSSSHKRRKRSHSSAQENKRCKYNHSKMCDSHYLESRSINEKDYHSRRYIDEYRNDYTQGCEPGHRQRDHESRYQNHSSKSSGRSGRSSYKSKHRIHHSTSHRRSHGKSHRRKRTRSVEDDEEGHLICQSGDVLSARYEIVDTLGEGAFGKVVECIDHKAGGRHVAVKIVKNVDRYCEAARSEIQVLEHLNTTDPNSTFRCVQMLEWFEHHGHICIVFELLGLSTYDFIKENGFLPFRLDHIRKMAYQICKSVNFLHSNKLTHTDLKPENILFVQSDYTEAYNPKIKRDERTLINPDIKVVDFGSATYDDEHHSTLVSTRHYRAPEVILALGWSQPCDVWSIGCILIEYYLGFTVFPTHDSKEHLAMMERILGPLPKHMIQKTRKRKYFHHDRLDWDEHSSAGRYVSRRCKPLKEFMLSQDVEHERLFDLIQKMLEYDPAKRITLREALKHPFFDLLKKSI

[16] = target: Platelet-derived growth factor receptor alpha (Homo sapiens) (UniProt P16234); experiment: Inhibition of PDGFRalpha (unknown origin) assessed as residual activity at 50 uM relative to control; how it was run: as §2
[17] = target: Death-associated protein kinase 3 (Homo sapiens) (UniProt O43293); experiment: Inhibition of DAPK3 (unknown origin) assessed as residual activity at 50 uM relative to control; how it was run: as §2
[18] = target: Serine/threonine-protein kinase Chk2 (Homo sapiens) (UniProt O96017); experiment: Inhibition of CHK2 (unknown origin) assessed as residual activity at 50 uM relative to control; how it was run: as §2
[19] = target: Mast/stem cell growth factor receptor Kit (Homo sapiens) (UniProt P10721); experiment: Inhibition of cKIT (unknown origin) assessed as residual activity at 50 uM relative to control; how it was run: as §3
[20] = target: Homeodomain-interacting protein kinase 2 (Homo sapiens) (UniProt Q9H2X6); experiment: Inhibition of HIPK2 (unknown origin) assessed as residual activity at 50 uM relative to control; how it was run: as §2
Chain of Homeodomain-interacting protein kinase 2 (Homo sapiens) (Q9H2X6 whole entry, looked up): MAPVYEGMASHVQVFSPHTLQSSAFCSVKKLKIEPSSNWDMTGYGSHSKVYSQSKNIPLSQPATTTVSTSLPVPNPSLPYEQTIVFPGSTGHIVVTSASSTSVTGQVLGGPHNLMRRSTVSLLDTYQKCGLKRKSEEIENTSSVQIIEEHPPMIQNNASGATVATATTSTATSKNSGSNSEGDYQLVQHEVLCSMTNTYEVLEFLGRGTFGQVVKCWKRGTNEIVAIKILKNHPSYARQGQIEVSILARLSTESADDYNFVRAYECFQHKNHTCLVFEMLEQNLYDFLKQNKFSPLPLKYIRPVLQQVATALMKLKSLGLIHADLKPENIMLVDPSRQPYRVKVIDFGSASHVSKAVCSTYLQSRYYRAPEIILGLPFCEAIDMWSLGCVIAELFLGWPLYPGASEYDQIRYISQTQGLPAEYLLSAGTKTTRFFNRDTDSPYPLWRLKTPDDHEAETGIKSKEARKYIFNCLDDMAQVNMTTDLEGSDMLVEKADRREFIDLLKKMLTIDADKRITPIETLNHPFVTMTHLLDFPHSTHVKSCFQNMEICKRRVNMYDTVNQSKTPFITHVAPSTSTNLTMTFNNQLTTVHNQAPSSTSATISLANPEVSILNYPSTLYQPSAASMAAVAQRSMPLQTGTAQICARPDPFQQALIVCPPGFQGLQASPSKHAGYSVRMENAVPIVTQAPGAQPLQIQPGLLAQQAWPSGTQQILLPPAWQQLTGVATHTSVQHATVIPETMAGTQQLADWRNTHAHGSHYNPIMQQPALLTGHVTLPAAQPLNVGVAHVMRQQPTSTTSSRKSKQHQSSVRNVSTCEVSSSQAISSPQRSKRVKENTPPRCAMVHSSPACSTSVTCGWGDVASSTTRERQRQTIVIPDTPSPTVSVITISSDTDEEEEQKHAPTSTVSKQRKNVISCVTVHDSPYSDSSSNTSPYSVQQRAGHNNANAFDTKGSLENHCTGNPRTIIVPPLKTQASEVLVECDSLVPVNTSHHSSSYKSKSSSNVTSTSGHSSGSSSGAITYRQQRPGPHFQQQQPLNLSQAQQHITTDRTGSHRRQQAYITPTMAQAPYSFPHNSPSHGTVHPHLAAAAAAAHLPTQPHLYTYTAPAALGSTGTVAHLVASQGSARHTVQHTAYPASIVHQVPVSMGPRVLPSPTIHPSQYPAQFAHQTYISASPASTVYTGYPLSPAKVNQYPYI

[21] = target: MAP kinase-interacting serine/threonine-protein kinase 1 (Homo sapiens) (UniProt Q9BUB5); experiment: Inhibition of MNK1 (unknown origin) assessed as residual activity at 50 uM relative to control; how it was run: as §2
[22] = target: Serine/threonine-protein kinase TBK1 (Homo sapiens) (UniProt Q9UHD2); experiment: Inhibition of TBK1 (unknown origin) assessed as residual activity at 50 uM relative to control; how it was run: as §3
Chain of Serine/threonine-protein kinase TBK1 (Homo sapiens) (Q9UHD2 whole entry): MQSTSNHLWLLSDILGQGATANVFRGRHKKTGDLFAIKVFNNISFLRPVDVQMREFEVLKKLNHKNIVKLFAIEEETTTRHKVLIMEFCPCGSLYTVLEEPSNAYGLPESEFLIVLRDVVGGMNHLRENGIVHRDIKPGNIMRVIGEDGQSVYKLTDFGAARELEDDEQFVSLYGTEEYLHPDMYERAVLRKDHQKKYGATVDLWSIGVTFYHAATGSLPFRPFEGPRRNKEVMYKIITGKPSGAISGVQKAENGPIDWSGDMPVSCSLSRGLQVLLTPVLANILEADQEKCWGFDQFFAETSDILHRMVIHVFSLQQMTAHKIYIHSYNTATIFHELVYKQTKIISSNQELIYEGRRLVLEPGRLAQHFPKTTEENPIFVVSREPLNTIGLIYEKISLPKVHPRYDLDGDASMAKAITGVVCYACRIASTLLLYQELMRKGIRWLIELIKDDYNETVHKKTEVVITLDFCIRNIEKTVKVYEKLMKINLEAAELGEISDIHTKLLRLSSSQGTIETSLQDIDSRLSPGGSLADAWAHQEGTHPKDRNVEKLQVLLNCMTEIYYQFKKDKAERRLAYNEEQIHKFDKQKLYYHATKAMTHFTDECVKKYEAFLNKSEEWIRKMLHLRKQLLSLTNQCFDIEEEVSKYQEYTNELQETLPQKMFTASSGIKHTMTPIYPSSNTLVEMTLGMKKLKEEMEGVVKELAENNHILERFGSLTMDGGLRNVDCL

[23] = target: Tyrosine-protein kinase ABL1 (Homo sapiens) (UniProt P00519); experiment: Inhibition of ABL (unknown origin) assessed as residual activity at 50 uM relative to control; how it was run: as §2
[24] = target: Tyrosine-protein kinase JAK2 (Homo sapiens) (UniProt O60674); experiment: Inhibition of JAK2 (unknown origin) assessed as residual activity at 50 uM relative to control; how it was run: as §2
[25] = target: Cyclin-dependent kinase 1/cyclin B1 (Homo sapiens) (UniProt P06493+P14635); experiment: Inhibition of CDK1/cyclin B (unknown origin) assessed as residual activity at 50 uM relative to control; format: protein-complex assay; how it was run: as §2
[26] = target: Epidermal growth factor receptor (Homo sapiens) (UniProt P00533); experiment: Inhibition of EGFR (unknown origin) assessed as residual activity at 50 uM relative to control; how it was run: as §2
[27] = target: Homeodomain-interacting protein kinase 3 (Homo sapiens) (UniProt Q9H422); experiment: Inhibition of HIPK3 (unknown origin) assessed as residual activity at 50 uM relative to control; how it was run: as §2
[28] = target: Myosin light chain kinase 2, skeletal/cardiac muscle (Homo sapiens) (UniProt Q9H1R3); experiment: Inhibition of MLCK2 (unknown origin) assessed as residual activity at 50 uM relative to control; how it was run: as §2
[29] = target: Dual specificity tyrosine-phosphorylation-regulated kinase 1A (Homo sapiens) (UniProt Q13627); experiment: Inhibition of DYRK1A (unknown origin) assessed as residual activity at 50 uM relative to control; how it was run: as §2
[30] = target: Casein kinase I isoform gamma-1 (Homo sapiens) (UniProt Q9HCP0); experiment: Inhibition of CK1gamma1 (unknown origin) assessed as residual activity at 50 uM relative to control; how it was run: as §2
Chain of Casein kinase I isoform gamma-1 (Homo sapiens) (Q9HCP0 whole entry, looked up, canonical isoform): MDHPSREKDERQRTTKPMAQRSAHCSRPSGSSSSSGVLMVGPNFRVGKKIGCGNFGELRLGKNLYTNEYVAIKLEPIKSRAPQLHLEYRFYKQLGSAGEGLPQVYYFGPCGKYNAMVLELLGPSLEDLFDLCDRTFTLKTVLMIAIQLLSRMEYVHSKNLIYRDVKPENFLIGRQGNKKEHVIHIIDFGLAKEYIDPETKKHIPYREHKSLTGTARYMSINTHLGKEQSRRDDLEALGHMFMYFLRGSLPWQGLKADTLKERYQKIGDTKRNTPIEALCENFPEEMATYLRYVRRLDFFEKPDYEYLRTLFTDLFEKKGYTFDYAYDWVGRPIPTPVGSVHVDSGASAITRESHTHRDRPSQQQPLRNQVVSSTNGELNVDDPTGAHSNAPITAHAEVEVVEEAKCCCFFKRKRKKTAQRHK

[31] = target: Cyclin-dependent kinase 2/cyclin E1 (Homo sapiens) (UniProt P24864+P24941); experiment: Inhibition of CDK2/cyclin E (unknown origin) assessed as residual activity at 50 uM relative to control; format: protein-complex assay; how it was run: as §2
[32] = target: Dual specificity protein kinase CLK3 (Homo sapiens) (UniProt P49761); experiment: Inhibition of CLK3 (unknown origin) assessed as residual activity at 50 uM relative to control; how it was run: as §2
[33] = target: Dual specificity mitogen-activated protein kinase kinase 1 (Homo sapiens) (UniProt Q02750); experiment: Inhibition of MEK1 (unknown origin) assessed as residual activity at 50 uM relative to control; how it was run: as §2
Chain of Dual specificity mitogen-activated protein kinase kinase 1 (Homo sapiens) (Q02750 whole entry): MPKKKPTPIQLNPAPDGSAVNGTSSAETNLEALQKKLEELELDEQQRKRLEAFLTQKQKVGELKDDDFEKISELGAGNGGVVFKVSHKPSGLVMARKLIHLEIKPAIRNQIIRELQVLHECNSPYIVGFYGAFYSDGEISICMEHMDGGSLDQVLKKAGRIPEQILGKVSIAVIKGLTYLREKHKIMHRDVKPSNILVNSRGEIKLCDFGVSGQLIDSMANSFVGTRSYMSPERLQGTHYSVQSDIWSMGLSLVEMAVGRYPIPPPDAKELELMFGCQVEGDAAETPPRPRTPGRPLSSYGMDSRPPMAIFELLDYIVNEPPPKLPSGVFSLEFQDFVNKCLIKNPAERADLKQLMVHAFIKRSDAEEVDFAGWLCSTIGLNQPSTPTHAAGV

[34] = target: Muscle, skeletal receptor tyrosine-protein kinase (Homo sapiens) (UniProt O15146); experiment: Inhibition of MUSK (unknown origin) assessed as residual activity at 50 uM relative to control; how it was run: as §2
[35] = target: Receptor-interacting serine/threonine-protein kinase 2 (Homo sapiens) (UniProt O43353); experiment: Inhibition of RIPK2 (unknown origin) assessed as residual activity at 50 uM relative to control; how it was run: as §3
[36] = target: Serine/threonine-protein kinase pim-1 (Homo sapiens) (UniProt P11309); experiment: Inhibition of PIM1 (unknown origin) assessed as residual activity at 50 uM relative to control; how it was run: as §2
[37] = target: Rho-associated protein kinase 1 (Homo sapiens) (UniProt Q13464); experiment: Inhibition of ROCK1 (unknown origin) assessed as residual activity at 50 uM relative to control; how it was run: as §3
[38] = target: Dual specificity protein kinase CLK4 (Homo sapiens) (UniProt Q9HAZ1); experiment: Inhibition of CLK4 (unknown origin) assessed as residual activity at 50 uM relative to control; how it was run: as §2
[39] = target: Serine/threonine-protein kinase haspin (Homo sapiens) (UniProt Q8TF76); experiment: Inhibition of haspin (unknown origin) assessed as residual activity at 50 uM relative to control; how it was run: as §3
[40] = target: Dual specificity protein kinase CLK2 (Homo sapiens) (UniProt P49760); experiment: Inhibition of CLK2 (unknown origin) assessed as residual activity at 50 uM relative to control; how it was run: as §2
[41] = target: Casein kinase II alpha/beta (Homo sapiens) (UniProt P67870+P68400); experiment: Inhibition of recombinant human GST-tagged CK2alpha2/CK2beta2 at 15 uM in presence of ATP by radiometric kinase assay; format: protein-complex assay
[42] = target: T1, Casein kinase II subunit alpha; experiment: Inhibition of recombinant human GST-tagged CK2alpha at 15 uM in presence of varying ATP levels by radiometric kinase assay
[43] = target: T1, Casein kinase II subunit alpha; experiment: Inhibition of recombinant human GST-tagged CK2alpha at 15 uM in presence of varying substrate levels by radiometric kinase assay

Compound: COC(=O)c1ccc(Nc2nc(-c3cccc([N+](=O)[O-])c3)cs2)cc1
inhibition [1]: 9%

Compound: O=C(O)c1cccc(Nc2nc(-c3cccc([N+](=O)[O-])c3)cs2)c1
inhibition [41]: Active
IC50 [4]: 27.7 µM
inhibition [42]: Active
inhibition [43]: Active

Compound: O=C(O)c1ccc(Nc2nc(-c3ccccn3)cs2)cc1
solubility [2]: Soluble

Compound: O=[N+]([O-])c1cccc(-c2csc(Nc3ccccc3)n2)c1
inhibition [1]: 27%

Compound: O=C(O)c1ccc(Nc2nccs2)cc1
inhibition [1]: 0%

Continued, in another order:

solubility [2]: Soluble
Activity [3]: inactive
IC50 [4]: 9 µM
Activity [5]: Active
Ki [6]: 1.1 µM
Activity [7]: Active
Activity [8]: Active
Activity [9]: Active
Tm [10]: 50.3 °C
Compound: O=C(O)c1ccc(Nc2nc(-c3ccccc3)cs2)cc1

Activity [11]: 29%
Activity [12]: 92%
Activity [13]: 27%
Activity [14]: 34%
Activity [15]: 80%
Activity [16]: 102%
Activity [18]: 72%
Activity [19]: 116%
Activity [20]: 57%
Activity [21]: 101%
Activity [22]: 75%
Activity [23]: 69%
Activity [24]: 98%
Activity [25]: 78%
Activity [26]: 106%
Activity [27]: 82%
Activity [28]: 39%
Activity [29]: 79%
Activity [30]: 31%
Activity [31]: 107%
Activity [32]: 86%
Activity [33]: 95%
Activity [34]: 90%
Activity [35]: 86%
Activity [36]: 57%
Activity [37]: 107%
Activity [38]: 39%
Activity [39]: 55%
Activity [40]: 67%
Compound: O=C(O)c1ccc(Nc2nc(-c3cccc(Br)c3)cs2)cc1
Activity [17]: 104%
